# From ChEMBL document CHEMBL4145601, “Novel Nitric Oxide Donors of Phenylsulfonylfuroxan and 3-Benzyl Coumarin Derivatives as Potent Antitumor Agents” (ACS Med Chem Lett, 2018)
# Activity calls are given as the source filed them. The rule behind the calls is not given here.
# How the values were obtained:
# [1] = system: WI-38; assay: Cytotoxicity against human WI38 cells after 72 hrs by MTS assay; format: cell-based; conditions: WI-38, 72 h
# Procedure, shortened: (§1)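 Non-tumour human cells were HUVEC (umbilical vein endothelial), T29 (immortalized, nontumorigenic ovarian epithelial), WI-38 (lung fibroblasts) and MCF-10A (nontumorigenic breast epithelial). Viability was read by tetrazolium assay. IC50 is the mean of triplicate determinations.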
# [2] = system: SK-OV-3; assay: Antiproliferative activity against human SKOV3 cells after 48 hrs by MTT assay; format: functional, cell-based; conditions: SK-OV-3, 48 h
# Procedure, shortened: (§2)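 Human tumour lines were HeLa (cervical), SKOV3, OVCA429, OVCA433 and A2780 (ovarian), A549 (non-small cell lung), MDA-MB-231 and MCF-7 (breast), and KB (oral epidermoid). Antiproliferation was read by MTT assay. IC50 is the mean of triplicate determinations.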
# [3] = Antiproliferative activity against human OVCA433 cells after 48 hrs by MTT assay; format: functional, cell-based; conditions: OVCA433, 48 h; procedure, shortened: as §2
# [4] = system: MV4-11; assay: Antiproliferative activity against human MV411 cells after 72 hrs by MTS assay; format: functional, cell-based; conditions: MV4-11, 72 h
# Procedure, shortened: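 Human myeloid leukaemia MV-4-11 cells; antiproliferation read by MTS assay. IC50 is the mean of triplicate determinations.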
# [5] = system: HeLa; assay: Antiproliferative activity against human HeLa cells after 48 hrs by MTT assay; format: functional, cell-based; procedure, shortened: as §2
# [6] = Cytotoxicity against human T29 cells after 48 hrs by MTT assay; format: cell-based; conditions: T29, 48 h; procedure, shortened: as §1
# [7] = Antiproliferative activity against human A2780/CDDP cells after 48 hrs by MTT assay; format: functional, cell-based
# Procedure, shortened: (§3)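 Drug-resistant human tumour lines were A2780/CDDP (cisplatin-resistant ovarian), MDA-MB-231/Gem (gemcitabine-resistant breast), MCF-7/ADR and KB-V. Antiproliferation was read by MTT assay. IC50 is the mean of triplicate determinations.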
# [8] = system: HUVEC; assay: Cytotoxicity against HUVEC after 48 hrs by MTT assay; format: cell-based; conditions: Homo sapiens; procedure, shortened: as §1
# [9] = system: A2780; assay: Antiproliferative activity against human A2780 cells after 48 hrs by MTT assay; format: functional, cell-based; conditions: A2780, 48 h; procedure, shortened: as §2
# [10] = system: A549; assay: Antiproliferative activity against human A549 cells after 48 hrs by MTT assay; format: functional, cell-based; conditions: A549, 48 h; procedure, shortened: as §2
# [11] = system: MCF-10A; assay: Cytotoxicity against human MCF10A cells after 72 hrs by MTS assay; format: cell-based; procedure, shortened: as §1
# [12] = system: A2780; assay: Induction of apoptosis in human A2780 cells assessed as increase in late apoptotic cells at 10 to 20 nM measured after 24 hrs by Annexin-V-FITC/propidium iodide staining based flow cytometric method; format: functional, cell-based
# [13] = system: MCF7; assay: Antiproliferative activity against human MCF7 cells after 48 hrs by MTT assay; format: functional, cell-based; conditions: MCF7, 48 h; procedure, shortened: as §2
# [14] = Antiproliferative activity against human KBV cells after 48 hrs by MTT assay; format: functional, cell-based; procedure, shortened: as §3
# [15] = system: KB; assay: Antiproliferative activity against human KB cells after 48 hrs by MTT assay; format: functional, cell-based; procedure, shortened: as §2
# [16] = Antiproliferative activity against human OVCA429 cells after 48 hrs by MTT assay; format: functional, cell-based; conditions: OVCA429, 48 h; procedure, shortened: as §2
# [17] = Drug metabolism in human A2780 cells assessed as nitric oxide release at 100 uM after 150 mins by Griess assay; format: ADME, cell-based; conditions: a2780, 2.5 h
# [18] = system: NCI/ADR-RES; assay: Antiproliferative activity against human MCF7/ADR cells after 48 hrs by MTT assay; format: functional, cell-based; procedure, shortened: as §3
# [19] = system: MM1.S; assay: Antiproliferative activity against human MM1S cells after 72 hrs by MTS assay; format: functional, cell-based
# [20] = Selectivity ratio of IC50 for human A2780 cells to IC50 for A2780/CDDP cells; format: functional
# Procedure, shortened: (§4)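 Selectivity ratio = IC50 in the drug-sensitive parent line / IC50 in its resistant subline (A2780 vs A2780/CDDP, MDA-MB-231 vs MDA-MB-231/Gem, MCF-7 vs MCF-7/ADR, KB vs KB-V). Each IC50 came from MTT assays, mean of triplicates.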
# [21] = Antiproliferative activity against human MDA-MB-231/Gem cells after 48 hrs by MTT assay; format: functional, cell-based
# [22] = target: Dual specificity mitogen-activated protein kinase kinase; MEK1/2 (Homo sapiens) (UniProt P36507+Q02750); assay: Inhibition of MEK (unknown origin); format: protein assay
# Sequence of Dual specificity mitogen-activated protein kinase kinase; MEK1/2 (Homo sapiens) (P36507 whole entry, looked up): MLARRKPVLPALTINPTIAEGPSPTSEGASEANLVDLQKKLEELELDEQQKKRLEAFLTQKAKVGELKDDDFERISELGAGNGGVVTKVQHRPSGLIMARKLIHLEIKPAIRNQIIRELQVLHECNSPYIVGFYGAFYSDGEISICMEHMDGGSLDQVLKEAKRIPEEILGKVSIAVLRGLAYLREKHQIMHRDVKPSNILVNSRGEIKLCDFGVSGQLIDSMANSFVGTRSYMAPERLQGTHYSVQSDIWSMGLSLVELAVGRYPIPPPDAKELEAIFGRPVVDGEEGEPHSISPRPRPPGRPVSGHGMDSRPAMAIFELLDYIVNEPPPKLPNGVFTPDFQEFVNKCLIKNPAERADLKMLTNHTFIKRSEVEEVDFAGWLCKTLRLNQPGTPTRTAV
# Sequence of Dual specificity mitogen-activated protein kinase kinase; MEK1/2 (Homo sapiens) (Q02750 whole entry, looked up): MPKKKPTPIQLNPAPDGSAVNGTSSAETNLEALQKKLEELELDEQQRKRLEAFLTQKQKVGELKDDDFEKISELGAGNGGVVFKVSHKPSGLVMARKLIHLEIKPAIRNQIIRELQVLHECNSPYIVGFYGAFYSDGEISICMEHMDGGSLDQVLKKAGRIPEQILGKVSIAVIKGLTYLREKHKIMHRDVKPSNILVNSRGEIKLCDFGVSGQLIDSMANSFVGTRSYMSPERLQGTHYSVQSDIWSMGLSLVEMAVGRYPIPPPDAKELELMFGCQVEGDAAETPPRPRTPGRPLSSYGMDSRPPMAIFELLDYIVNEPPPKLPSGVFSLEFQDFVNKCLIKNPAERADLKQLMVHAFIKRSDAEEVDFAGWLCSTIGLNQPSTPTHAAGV
# [23] = system: MDA-MB-231; assay: Antiproliferative activity against human MDA-MB-231 cells after 48 hrs by MTT assay; format: functional, cell-based; conditions: MDA-MB-231, 48 h
# [24] = Selectivity ratio of IC50 for human KB cells to IC50 for KBV cells; format: functional; procedure, shortened: as §4
# [25] = Selectivity ratio of IC50 for human MCF7 cells to IC50 for MCF7/ADR cells; format: functional; procedure, shortened: as §4
# [26] = Selectivity ratio of IC50 for human MDA-MB-231 cells to IC50 for MDA-MB-231/Gem cells; format: functional; procedure, shortened: as §4
# [27] = Resistance ratio of IC50 for human MDA-MB-231/Gem cells to IC50 for human MDA-MB-231 cells; format: functional
# Procedure, shortened: (§5)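 Resistance ratio = IC50 in the resistant line / IC50 in the drug-sensitive parent line. Each IC50 came from MTT assays, mean of triplicate determinations.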
# [28] = Resistance ratio of IC50 for human KBV cells to IC50 for human KB cells; format: functional; procedure, shortened: as §5
# [29] = system: A2780; assay: Induction of apoptosis in human A2780 cells assessed as increase in early apoptotic cells at 10 to 20 nM measured after 24 hrs by Annexin-V-FITC/propidium iodide staining based flow cytometric method; format: functional, cell-based
# [30] = system: A2780; assay: Antiproliferative activity against human A2780 cells at 50 nM after 48 hrs in presence of scavenger c-PTIO by MTT assay; format: functional, cell-based
# Procedure, shortened: (§6)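 A2780 and A2780/CDDP cells were exposed to compound at 50 nM together with a series of concentrations of the NO scavenger c-PTIO. Antiproliferation was measured and reported as mean ± SEM of two independent experiments.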
# [31] = species on record: Homo sapiens; assay: Antiproliferative activity against human A2780/CDDP cells at 50 nM after 48 hrs in presence of scavenger c-PTIO by MTT assay; format: functional, cell-based; procedure, shortened: as §6
IC50 [2],IC50 [4],IC50 [5],IC50 [9],IC50 [10],IC50 [13],IC50 [15],Drug metabolism [17],IC50 [19],IC50 [23],SMILES,IC50 [1],IC50 [3],IC50 [6],IC50 [7],IC50 [8],IC50 [14],IC50 [16],IC50 [18],Ratio IC50 [20],IC50 [21],other results
47.3 nM,28.3 nM,62.2 nM,20.9 nM,45.8 nM,445 nM,127 nM,Metabolite_Detected,21 nM,–,Cc1cc(=O)oc2cc(OCCOc3no[n+]([O-])c3S(=O)(=O)c3ccccc3)ccc12,90 nM,131 nM,1800 nM,85.7 nM,130 nM,24.9 nM,41.1 nM,157 nM,–,–,IC50 [11]: 660 nM; Activity [12]: Active
–,–,–,–,–,–,–,–,–,–,COc1cccc2c1C(=O)c1c(O)c3c(c(O)c1C2=O)C[C@@](O)(C(=O)CO)C[C@@H]3O[C@H]1C[C@H](N)[C@H](O)[C@H](C)O1 [DOXORUBICIN],–,–,–,–,–,–,–,> 100000 nM,–,–,–
17.3 nM,24.5 nM,22.9 nM,12.7 nM,2 nM,2350 nM,4540 nM,Metabolite_Detected,12 nM,6 nM,Cc1c(Cc2ccccc2)c(=O)oc2cc(OCCOc3no[n+]([O-])c3S(=O)(=O)c3ccccc3)ccc12,> 20000 nM,1.1 nM,> 5000 nM,94 nM,440 nM,16 nM,1.7 nM,16.3 nM,0.1,25.2 nM,inhibition [22]: inactive; Ratio IC50 [24]: 283.9; Ratio IC50 [25]: 144.2; IC50 [11]: > 20000 nM; Ratio IC50 [26]: 0.2
–,–,–,–,–,–,–,–,–,36.4 nM,Nc1ccn([C@@H]2O[C@H](CO)[C@@H](O)C2(F)F)c(=O)n1 [GEMCITABINE],–,–,–,–,–,–,–,–,–,> 50000 nM,Ratio IC50 [27]: >1373
–,–,–,–,–,–,0.65 nM,–,–,–,CC[C@]1(O)C[C@H]2CN(CCc3c([nH]c4ccccc34)[C@@](C(=O)OC)(c3cc4c(cc3OC)N(C=O)[C@H]3[C@@](O)(C(=O)OC)[C@H](OC(C)=O)[C@]5(CC)C=CCN6CC[C@]43[C@@H]65)C2)C1 [VINCRISTINE],–,–,–,–,–,417 nM,–,–,–,–,Ratio IC50 [28]: 646
3910 nM,–,8830 nM,1640 nM,4780 nM,3500 nM,3690 nM,–,–,1230 nM,COCCOc1no[n+]([O-])c1S(=O)(=O)c1ccccc1,–,4390 nM,–,4820 nM,–,1960 nM,5170 nM,7840 nM,0.3,4750 nM,Ratio IC50 [24]: 1.9; Ratio IC50 [25]: 0.5; Ratio IC50 [26]: 0.3
–,0.3 nM,–,–,–,–,–,–,–,–,Cc1ccc(NC(=O)NCc2ccc3c(c2)CN(C2CCC(=O)NC2=O)C3=O)cc1Cl (stereo not given),> 20000 nM,–,–,–,–,–,–,–,–,–,IC50 [11]: 5 nM
25 nM,29.6 nM,6.9 nM,14.5 nM,3.5 nM,1410 nM,1660 nM,Metabolite_Detected,25 nM,1.4 nM,COc1cc(OCCOc2no[n+]([O-])c2S(=O)(=O)c2ccccc2)ccc1C(=O)/C=C/c1ccc(F)cc1,560 nM,6.6 nM,3500 nM,34.1 nM,360 nM,10.1 nM,4 nM,47.9 nM,0.4,93 nM,inhibition [22]: inactive; Ratio IC50 [24]: 164.9; Ratio IC50 [25]: 29.5; Ratio IC50 [26]: 0.02; Activity [29]: Active
35.8 nM,29.3 nM,17.8 nM,8.7 nM,3.3 nM,1860 nM,2180 nM,Metabolite_Detected,28 nM,0.5 nM,COc1cc(OCCOc2no[n+]([O-])c2S(=O)(=O)c2ccccc2)ccc1C(=O)/C=C/c1ccccc1,440 nM,10.1 nM,2500 nM,51.7 nM,410 nM,13.9 nM,4.4 nM,18 nM,0.2,10.5 nM,inhibition [22]: inactive; Ratio IC50 [24]: 157; Ratio IC50 [25]: 103.6; Ratio IC50 [26]: 0.05
–,> 20000 nM,–,–,–,–,–,–,–,–,Nc1cccc2c1CN(C1CCC(=O)NC1=O)C2=O (stereo not given) [LENALIDOMIDE],> 20000 nM,–,–,–,–,–,–,–,–,–,IC50 [11]: > 20000 nM
19.2 nM,66.3 nM,15.4 nM,10.2 nM,7.9 nM,3130 nM,1140 nM,Metabolite_Detected,24 nM,1.1 nM,CNS(=O)(=O)Nc1cccc(Cc2c(C)c3ccc(OCCOc4no[n+]([O-])c4S(=O)(=O)c4ccccc4)cc3oc2=O)c1,1360 nM,16.3 nM,> 5000 nM,47.2 nM,190 nM,65.4 nM,6.1 nM,50.1 nM,0.2,50.4 nM,inhibition [22]: inactive; Ratio IC50 [24]: 17.5; Ratio IC50 [25]: 62.5; Ratio IC50 [26]: 0.02
8.3 nM,27.2 nM,2.8 nM,6.6 nM,3.7 nM,2850 nM,3230 nM,Metabolite_Detected,143 nM,0.8 nM,Cc1c(Cc2ccc(F)cc2)c(=O)oc2cc(OCCOc3no[n+]([O-])c3S(=O)(=O)c3ccccc3)ccc12,> 20000 nM,3.3 nM,> 5000 nM,22.8 nM,270 nM,11 nM,3.9 nM,5.1 nM,0.3,6.9 nM,inhibition [22]: inactive; Ratio IC50 [24]: 294; Ratio IC50 [25]: 559.4; Activity [30]: inactive; IC50 [11]: > 20000 nM; Activity [31]: inactive; Ratio IC50 [26]: 0.1; Activity [29]: Active
